These results are taken from ChEMBL document CHEMBL1124270, “Quinolone antibacterial agents. Synthesis and structure-activity relationships of 8-substituted quinoline-3-carboxylic acids and 1,8-naphthyridine-3-carboxylic acids” (1988).

In brackets after ≈: the same amount, converted by molar mass. A value given as a limit tells only on which side of the number the result lay.

Common to all, as to format: functional
The test system of assay [1] is Enterobacter cloacae. Description: Minimum inhibitory concentration against Enterobacter cloacae HA 2646 in vitro.
Assay [2] deals with Staphylococcus aureus. Description: Minimum inhibitory concentration against Staphylococcus aureus H228 in vitro.
For assay [3], the system named is Streptococcus pyogenes. Description: Minimum inhibitory concentration against Streptococcus pyogenes C203 in vitro.
In assay [4] the test system is Klebsiella pneumoniae. Description: Minimum inhibitory concentration against Klebsiella pneumoniae MGH-2 in vitro.
The subject of assay [5] is Pseudomonas aeruginosa. Description: Minimum inhibitory concentration against Pseudomonas aeruginosa UI-18 in vitro.
The subject of assay [6] is Staphylococcus aureus. Description: Minimum inhibitory concentration against Staphylococcus aureus UC-76 in vitro.
Assay [7] concerns Escherichia coli. Put plainly: Minimum inhibitory concentration against Escherichia coli H560 in vitro.
Assay [8] deals with Providencia rettgeri. Description: Minimum inhibitory concentration against Providencia rettgeri H1771 in vitro.
Assay [9] deals with Enterococcus faecalis. Description: Minimum inhibitory concentration against Streptococcus faecalis MGH-2 in vitro.
Assay [10] concerns Mus musculus. Description: In vivo potency against Escherichia coli vogel using mouse protection assay when given subcutaneously. Particulars: sc, read-out: PD50.
Assay [11] concerns Mus musculus. Description: In vivo potency against Escherichia coli vogel using mouse protection assay when given perorally. Particulars: po, read-out: PD50.
Assay [12] deals with Escherichia coli. Description: Minimum inhibitory concentration against Escherichia coli vogel in vitro.
Assay [13] has as its system Streptococcus pneumoniae. Description: Minimum inhibitory concentration against Streptococcus pneumoniae SV-1 in vitro.
Assay [14] relates to Escherichia coli. Put plainly: Minimum concentration needed to produce linear DNA at an intensity relative to oxolinic at 10 ug/mL in Escherichia coli H560 in vitro. An outline of the steps: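 DNA gyrase cleavage test, run as previously described: end point is the lowest drug level (µg/mL) that yields linear DNA at a band intensity matching oxolinic acid at 10 µg/mL. Values come from duplicate or triplicate experiments and are stated as accurate to ±50%.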

What is called MIC is the lowest concentration found to suppress growth. A high value points to a need for much substance. For the molecule `NCC1CCN(c2cc3c(cc2F)c(=O)c(C(=O)O)cn3C2CC2)C1` (stereo not given), the MIC in assay [1] is 0.05 µg/mL (≈ 0.145 µM); in [2], 0.025 µg/mL (≈ 0.0724 µM); in [3], 0.025 µg/mL (≈ 0.0724 µM); in [4], 0.05 µg/mL (≈ 0.145 µM); in [5], 0.8 µg/mL (≈ 2.32 µM); in assay [6] it was 0.006 µg/mL (≈ 0.0174 µM). In addition, the MIC in assay [7] is 0.006 µg/mL (≈ 0.0174 µM); in assay [8], 0.2 µg/mL (≈ 0.579 µM); in assay [9] it was 0.025 µg/mL (≈ 0.0724 µM); in [12], 0.05 µg/mL (≈ 0.145 µM); in [13] it was 0.003 µg/mL (≈ 0.00869 µM). Further, the ED50 was 2 mg/kg in assay [10] and above 100 mg/kg in assay [11]. The same molecule showed a DNA cleavage conc (gyrase) in assay [14] of 0.5 µg/mL.
Consider `CCNCC1CCN(c2c(F)cc3c(=O)c(C(=O)O)cn4c3c2OCC4C)C1` (stereo not given), for which the minimum inhibitory concentration (MIC) was found to be 0.2 µg/mL (≈ 0.514 µM) in [1]; 0.2 µg/mL (≈ 0.514 µM) in assay [2]; 0.05 µg/mL (≈ 0.128 µM) in assay [3]; 0.4 µg/mL (≈ 1.03 µM) in assay [4]; 0.8 µg/mL (≈ 2.05 µM) in assay [5]; 0.025 µg/mL (≈ 0.0642 µM) in assay [6]. In addition, the minimal inhibitory concentration (MIC) in assay [7] was found to be 0.05 µg/mL (≈ 0.128 µM); in [8] it was 0.8 µg/mL (≈ 2.05 µM); in [9] it was 0.1 µg/mL (≈ 0.257 µM); in [12], 0.1 µg/mL (≈ 0.257 µM); in assay [13] it was 0.05 µg/mL (≈ 0.128 µM). The ED50 was 11 mg/kg in assay [10] and above 100 mg/kg in assay [11]. Further, the DNA cleavage conc (gyrase) in assay [14] was determined as 0.5 µg/mL.
For the molecule `CC1COc2c(N3CCC(CN)C3)c(F)cc3c(=O)c(C(=O)O)cn1c23` (stereo not given), the MIC was found to be 0.2 µg/mL (≈ 0.553 µM) in assay [1]; 0.2 µg/mL (≈ 0.553 µM) in [2]; 0.025 µg/mL (≈ 0.0692 µM) in assay [3]; 0.4 µg/mL (≈ 1.11 µM) in assay [4]; 1.6 µg/mL (≈ 4.43 µM) in assay [5]; 0.05 µg/mL (≈ 0.138 µM) in [6]. Moreover, the MIC was determined as 0.05 µg/mL (≈ 0.138 µM) in [7]; 0.8 µg/mL (≈ 2.21 µM) in assay [8]; 0.1 µg/mL (≈ 0.277 µM) in assay [9]; 0.2 µg/mL (≈ 0.553 µM) in [12]; 0.025 µg/mL (≈ 0.0692 µM) in assay [13]. For the same molecule, in [11], the ED50 was above 100 mg/kg. In assay [14], this molecule registered a DNA cleavage conc (gyrase) of 0.5 µg/mL.
In the case of `O=C(O)c1cn(C2CC2)c2c(Cl)c(N3CCNCC3)c(F)cc2c1=O`, the MIC in [1] amounted to 0.025 µg/mL (≈ 0.0683 µM); in assay [2], 0.1 µg/mL (≈ 0.273 µM); in [3], 0.2 µg/mL (≈ 0.547 µM); in assay [4] it was 0.05 µg/mL (≈ 0.137 µM); in assay [5] it was 0.4 µg/mL (≈ 1.09 µM); in [6], 0.05 µg/mL (≈ 0.137 µM). The MIC was determined as 0.025 µg/mL (≈ 0.0683 µM) in assay [7]; 0.1 µg/mL (≈ 0.273 µM) in assay [8]; 0.4 µg/mL (≈ 1.09 µM) in [9]; 0.025 µg/mL (≈ 0.0683 µM) in assay [12]; 0.1 µg/mL (≈ 0.273 µM) in assay [13]. Also, the ED50 in assay [10] is 0.4 mg/kg; in assay [11] it was 0.8 mg/kg. In assay [14], this molecule came in with a DNA cleavage conc (gyrase) of 0.5 µg/mL.
As to `CNCC1CCN(c2cc3c(cc2F)c(=O)c(C(=O)O)cn3C2CC2)C1` (stereo not given), the MIC in assay [1] stood at 0.2 µg/mL (≈ 0.556 µM); in assay [2] it was 0.2 µg/mL (≈ 0.556 µM); in [3] it was 0.05 µg/mL (≈ 0.139 µM); in assay [4], 0.2 µg/mL (≈ 0.556 µM); in assay [5], 0.8 µg/mL (≈ 2.23 µM); in assay [6] it was 0.025 µg/mL (≈ 0.0696 µM). Besides, the minimum inhibitory concentration (MIC) in assay [7] came out at 0.1 µg/mL (≈ 0.278 µM); in assay [8], 0.4 µg/mL (≈ 1.11 µM); in assay [9], 0.1 µg/mL (≈ 0.278 µM); in assay [12] it was 0.1 µg/mL (≈ 0.278 µM); in [13], 0.05 µg/mL (≈ 0.139 µM). For the same molecule, the ED50 in assay [11] worked out at 35 mg/kg. The same molecule returned a DNA cleavage conc (gyrase) in assay [14] of 0.5 µg/mL.
As for `Nc1c(N2CCNCC2)c(F)cc2c(=O)c(C(=O)O)cn(C3CC3)c12`, the minimal inhibitory concentration (MIC) in [1] came out at 0.4 µg/mL (≈ 1.15 µM); in [2], 6.3 µg/mL (≈ 18.2 µM); in assay [3], 6.3 µg/mL (≈ 18.2 µM); in assay [4], 0.8 µg/mL (≈ 2.31 µM); in assay [5], 0.8 µg/mL (≈ 2.31 µM); in assay [6], 0.8 µg/mL (≈ 2.31 µM). For the same molecule, the MIC stood at 0.2 µg/mL (≈ 0.577 µM) in [7]; 0.4 µg/mL (≈ 1.15 µM) in assay [8]; 12.5 µg/mL (≈ 36.1 µM) in [9]; 0.4 µg/mL (≈ 1.15 µM) in [12]; 12.5 µg/mL (≈ 36.1 µM) in [13]. Besides, the values for the ED50 in assay [10] and in assay [11] were 2 mg/kg and 58 mg/kg, respectively. This molecule registered a DNA cleavage conc (gyrase) in [14] of 2.5 µg/mL.
For `CC(C)NCC1CCN(c2c(F)cc3c(=O)c(C(=O)O)cn4c3c2OCC4C)C1` (stereo not given), the MIC came to 0.4 µg/mL (≈ 0.991 µM) in assay [1]; 0.05 µg/mL (≈ 0.124 µM) in assay [2]; 0.2 µg/mL (≈ 0.496 µM) in assay [3]; 0.8 µg/mL (≈ 1.98 µM) in [4]; 0.2 µg/mL (≈ 0.496 µM) in assay [5]; 0.4 µg/mL (≈ 0.991 µM) in assay [6]. Besides, the MIC in assay [7] came to 0.4 µg/mL (≈ 0.991 µM); in assay [8], 3.1 µg/mL (≈ 7.68 µM); in assay [9], 0.05 µg/mL (≈ 0.124 µM); in [12] it was 0.2 µg/mL (≈ 0.496 µM); in [13] it was 0.05 µg/mL (≈ 0.124 µM). In addition, the ED50 stood at 2 mg/kg in assay [10] and 8 mg/kg in assay [11].
